According to ChEMBL document CHEMBL1764974, “The discovery of phthalazinone-based human H1 and H3 single-ligand antagonists suitable for intranasal administration for the treatment of allergic rhinitis” (J Med Chem, 2011):
Each block holds one compound with its values, some of them ahead of it.

Key:
Cytochrome P450 3A4 = Cytochrome P450 3A4 (Homo sapiens, UniProt P08684); experiment: Inhibition of CYP3A4; type: ADME
[1] = target: T1, Voltage-gated inwardly rectifying potassium channel KCNH2 (Homo sapiens, UniProt Q12809); experiment: Inhibition of human ERG by patch clamp assay
T1 sequence (Q12809 whole entry): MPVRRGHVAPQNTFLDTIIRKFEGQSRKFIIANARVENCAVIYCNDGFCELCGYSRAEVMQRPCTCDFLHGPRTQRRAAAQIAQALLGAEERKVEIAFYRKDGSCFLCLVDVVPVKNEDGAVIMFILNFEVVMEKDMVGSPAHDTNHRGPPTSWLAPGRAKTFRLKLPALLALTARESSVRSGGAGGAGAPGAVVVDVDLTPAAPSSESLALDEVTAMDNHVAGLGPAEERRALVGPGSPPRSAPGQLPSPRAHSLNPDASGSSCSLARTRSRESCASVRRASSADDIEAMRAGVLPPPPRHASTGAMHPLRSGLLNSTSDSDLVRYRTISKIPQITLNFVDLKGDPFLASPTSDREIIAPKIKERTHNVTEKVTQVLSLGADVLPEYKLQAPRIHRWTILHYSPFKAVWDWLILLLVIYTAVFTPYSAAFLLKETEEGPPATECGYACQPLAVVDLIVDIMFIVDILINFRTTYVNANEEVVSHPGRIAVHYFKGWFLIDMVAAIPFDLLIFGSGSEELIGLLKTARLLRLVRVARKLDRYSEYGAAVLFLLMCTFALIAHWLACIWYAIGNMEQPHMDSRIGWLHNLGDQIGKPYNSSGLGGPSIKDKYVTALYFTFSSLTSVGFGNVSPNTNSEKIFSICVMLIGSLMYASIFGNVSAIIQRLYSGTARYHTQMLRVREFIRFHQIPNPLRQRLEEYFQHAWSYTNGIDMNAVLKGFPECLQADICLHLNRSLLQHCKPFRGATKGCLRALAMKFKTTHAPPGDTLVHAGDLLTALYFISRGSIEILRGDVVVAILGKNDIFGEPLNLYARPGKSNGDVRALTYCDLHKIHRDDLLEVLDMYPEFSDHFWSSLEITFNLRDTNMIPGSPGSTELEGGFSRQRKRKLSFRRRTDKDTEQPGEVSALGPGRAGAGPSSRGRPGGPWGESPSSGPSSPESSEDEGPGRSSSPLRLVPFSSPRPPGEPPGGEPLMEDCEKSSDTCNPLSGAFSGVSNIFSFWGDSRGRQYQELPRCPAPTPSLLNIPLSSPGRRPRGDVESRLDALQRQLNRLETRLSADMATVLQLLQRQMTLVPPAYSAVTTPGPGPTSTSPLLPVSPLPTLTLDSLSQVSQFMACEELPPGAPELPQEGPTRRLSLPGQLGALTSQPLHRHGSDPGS

Hepatocyte = experiment: Metabolic stability in human hepatocytes; type: ADME, cell-based
[2] = Half life in Beagle dog at 3 mg/kg, po and 1 mg/kg, iv; type: ADME, organism-based, Canis lupus familiaris; details: in vivo
How it was run: (§1)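 Male Beagle dogs (n = 3) dosed 3.0 mg/kg po and 1.0 mg/kg iv. Clearance, Vss, t1/2 and F are given with ranges, and clearance as % of liver blood flow. Unchanged drug excreted in urine was measured over 24 h.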

Liver microsomes [3] = experiment: Metabolic stability in rat liver microsomes; type: ADME, Microsome
[4] = target: T2, Alpha-1B adrenergic receptor (Homo sapiens, UniProt P35368); experiment: Binding affinity to human adrenergic Alpha-1B receptor expressed in rat intact fibroblasts
T2 sequence (P35368 whole entry): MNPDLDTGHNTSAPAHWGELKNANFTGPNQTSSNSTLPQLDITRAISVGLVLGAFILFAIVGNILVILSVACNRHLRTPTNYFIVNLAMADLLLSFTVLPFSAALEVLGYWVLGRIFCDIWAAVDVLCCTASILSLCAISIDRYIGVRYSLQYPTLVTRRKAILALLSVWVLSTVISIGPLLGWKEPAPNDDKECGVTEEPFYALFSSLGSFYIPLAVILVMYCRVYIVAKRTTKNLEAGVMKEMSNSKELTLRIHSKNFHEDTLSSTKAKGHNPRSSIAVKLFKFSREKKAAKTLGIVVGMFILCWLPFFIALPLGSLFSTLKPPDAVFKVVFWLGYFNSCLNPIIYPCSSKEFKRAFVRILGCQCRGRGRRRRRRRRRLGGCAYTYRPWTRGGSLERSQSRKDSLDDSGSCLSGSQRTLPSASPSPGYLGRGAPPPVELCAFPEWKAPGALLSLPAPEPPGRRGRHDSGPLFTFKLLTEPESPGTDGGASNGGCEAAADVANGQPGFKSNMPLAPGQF
How it was run: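 Plate-based calcium imaging in intact Rat1 fibroblasts expressing the human α1B adrenoceptor.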

Cytochrome P450 2D6 = Cytochrome P450 2D6 (Homo sapiens, UniProt P10635); experiment: Inhibition of CYP2D6; type: ADME
Cytochrome P450 2D6, sequence (P10635 whole entry): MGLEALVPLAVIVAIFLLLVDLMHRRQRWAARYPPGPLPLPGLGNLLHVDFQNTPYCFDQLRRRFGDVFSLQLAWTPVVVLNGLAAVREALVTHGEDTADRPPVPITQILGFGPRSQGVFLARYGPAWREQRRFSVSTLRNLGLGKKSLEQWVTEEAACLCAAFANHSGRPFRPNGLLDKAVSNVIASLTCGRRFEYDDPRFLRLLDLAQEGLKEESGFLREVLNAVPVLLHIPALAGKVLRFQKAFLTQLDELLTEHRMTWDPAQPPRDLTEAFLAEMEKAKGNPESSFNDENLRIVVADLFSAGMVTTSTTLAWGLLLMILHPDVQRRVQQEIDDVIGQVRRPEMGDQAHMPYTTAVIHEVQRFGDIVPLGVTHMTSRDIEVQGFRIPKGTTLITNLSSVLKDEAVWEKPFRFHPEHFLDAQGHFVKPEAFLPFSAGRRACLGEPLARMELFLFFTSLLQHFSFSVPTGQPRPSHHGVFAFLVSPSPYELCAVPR

[5] = Volume of distribution at steady state in CD rat at 3 mg/kg, po and 1 mg/kg, iv; type: ADME, organism-based; details: in vivo, read-out: Vdss
How it was run: (§2)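 Male CD rats dosed 3.0 mg/kg po and 1.0 mg/kg iv, groups of 3 or 7 animals. Clearance, Vss, t1/2 and F are reported with ranges, and clearance is also expressed as % of liver blood flow.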

Histamine H1 receptor [6] = target: T3, Histamine H1 receptor (Homo sapiens, UniProt P35367); experiment: Antagonist activity at human recombinant histamine H1 receptor expressed in intact CHO cells assessed as inhibition of histamine-induced cellular calcium mobilization by FLIPR assay; type: functional, cell-based
T3 sequence (P35367 whole entry): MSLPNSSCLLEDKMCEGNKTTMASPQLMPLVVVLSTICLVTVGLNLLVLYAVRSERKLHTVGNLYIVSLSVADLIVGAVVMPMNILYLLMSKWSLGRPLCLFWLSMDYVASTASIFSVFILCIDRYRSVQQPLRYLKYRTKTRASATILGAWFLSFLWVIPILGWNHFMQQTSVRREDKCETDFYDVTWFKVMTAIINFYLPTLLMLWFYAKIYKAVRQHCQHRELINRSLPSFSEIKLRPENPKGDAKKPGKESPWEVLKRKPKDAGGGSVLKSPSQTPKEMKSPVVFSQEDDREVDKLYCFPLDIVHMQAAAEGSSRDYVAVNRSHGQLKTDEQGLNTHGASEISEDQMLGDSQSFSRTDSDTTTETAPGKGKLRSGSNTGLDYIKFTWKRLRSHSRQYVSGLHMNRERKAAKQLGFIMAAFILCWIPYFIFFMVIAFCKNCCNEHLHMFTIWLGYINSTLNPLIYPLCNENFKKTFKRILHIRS
How it was run: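 Human recombinant H1 receptor in intact CHO cells; inhibition of agonist-induced calcium mobilization read with Fluo-4AM in FLIPR. EC50 came from a four-parameter logistic fit, and pA2 = log(DR−1) − log[B], where DR is the EC50 ratio versus control.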

Histamine H2 receptor = Histamine H2 receptor (Homo sapiens, UniProt P25021); experiment: Binding affinity to human histamine H2 receptor
Histamine H2 receptor, sequence (P25021 whole entry): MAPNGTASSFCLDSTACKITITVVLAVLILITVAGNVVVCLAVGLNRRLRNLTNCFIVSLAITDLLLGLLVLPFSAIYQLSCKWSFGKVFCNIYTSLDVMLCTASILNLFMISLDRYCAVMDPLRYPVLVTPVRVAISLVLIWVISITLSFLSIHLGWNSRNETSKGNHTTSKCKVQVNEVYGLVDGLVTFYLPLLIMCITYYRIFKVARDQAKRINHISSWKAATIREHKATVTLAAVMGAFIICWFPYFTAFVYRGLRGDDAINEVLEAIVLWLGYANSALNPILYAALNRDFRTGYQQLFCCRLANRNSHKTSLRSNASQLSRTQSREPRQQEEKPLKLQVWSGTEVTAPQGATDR

[7] = Oral bioavailability in CD rat at 3 mg/kg; type: ADME, organism-based; details: in vivo; how it was run: as §2
Histamine H1 receptor [8] = target: T3, Histamine H1 receptor; experiment: Antagonist activity at human recombinant histamine H1 receptor expressed in intact CHO cells assessed as inhibition of histamine-induced cellular calcium mobilization at 100 nM after 30 mins by FLIPR assay; type: functional, cell-based; details: read-out: pA2 (converted)
How it was run: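 Intact CHO cells expressing recombinant human H1; Fluo-4AM calcium dye read on FLIPR. Histamine concentration-response curves run without or with antagonist at a single 100 nM, 30 min incubation. EC50 from four-parameter logistic fit; pA2 = log(DR-1) - log[B], DR being EC50 with antagonist over control EC50.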

[9] = target: T4, Alpha-1A adrenergic receptor (Homo sapiens, UniProt P35348); experiment: Binding affinity to human adrenergic alpha1A receptor expressed in rat intact fibroblasts
T4 sequence (P35348 whole entry): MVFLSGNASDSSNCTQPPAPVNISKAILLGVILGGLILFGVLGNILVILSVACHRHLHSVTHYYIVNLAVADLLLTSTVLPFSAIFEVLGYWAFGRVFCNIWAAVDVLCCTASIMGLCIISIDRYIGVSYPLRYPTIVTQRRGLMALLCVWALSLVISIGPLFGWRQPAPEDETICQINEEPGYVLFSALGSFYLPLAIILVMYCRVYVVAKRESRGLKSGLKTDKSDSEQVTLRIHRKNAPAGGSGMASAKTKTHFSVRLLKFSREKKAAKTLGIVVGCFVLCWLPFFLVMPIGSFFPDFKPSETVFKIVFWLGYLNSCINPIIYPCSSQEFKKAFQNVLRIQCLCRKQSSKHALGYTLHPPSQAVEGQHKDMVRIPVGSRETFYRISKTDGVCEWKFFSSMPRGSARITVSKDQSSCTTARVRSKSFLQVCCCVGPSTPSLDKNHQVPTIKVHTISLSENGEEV

Cytochrome P450 1A2 = target: T5, Cytochrome P450 1A2 (Homo sapiens, UniProt P05177); experiment: Inhibition of CYP1A2; type: ADME
T5 sequence (P05177 whole entry): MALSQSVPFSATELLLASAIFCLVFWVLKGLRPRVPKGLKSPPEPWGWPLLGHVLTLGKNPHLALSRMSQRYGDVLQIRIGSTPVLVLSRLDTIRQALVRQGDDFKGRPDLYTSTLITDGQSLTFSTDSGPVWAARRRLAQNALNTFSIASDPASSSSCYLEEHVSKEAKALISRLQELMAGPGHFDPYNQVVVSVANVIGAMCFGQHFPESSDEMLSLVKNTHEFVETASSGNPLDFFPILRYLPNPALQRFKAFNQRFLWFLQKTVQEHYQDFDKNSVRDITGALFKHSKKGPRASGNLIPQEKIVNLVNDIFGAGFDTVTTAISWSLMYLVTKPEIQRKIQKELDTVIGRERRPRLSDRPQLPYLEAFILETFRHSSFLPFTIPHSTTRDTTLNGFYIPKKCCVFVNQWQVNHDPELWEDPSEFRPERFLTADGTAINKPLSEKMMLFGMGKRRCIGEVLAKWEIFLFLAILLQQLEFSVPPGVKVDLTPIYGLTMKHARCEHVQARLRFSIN

Rattus norvegicus = experiment: Liver blood flow in CD rat at 3 mg/kg, po and 1 mg/kg, iv; type: ADME, organism-based; details: in vivo; how it was run: as §2
[10] = Clearance in Beagle dog at 3 mg/kg, po and 1 mg/kg, iv; type: ADME, organism-based, Canis lupus familiaris; details: in vivo; how it was run: as §1
[11] = Ratio of drug level in brain to blood in CD rat at 1 mg/kg, iv; type: ADME, organism-based; set-up: dose 1 mg/kg, route intravenous; details: read-out: BBR
Liver microsomes [12] = experiment: Metabolic stability in human liver microsomes; type: ADME, Microsome
[13] = Unchanged drug level in Beagle dog urine at 3 mg/kg, po and 1 mg/kg, iv after 24 hrs; type: ADME, organism-based, Canis lupus familiaris; details: read-out: Activity; how it was run: as §1
[14] = Oral bioavailability in Beagle dog at 3 mg/kg; type: ADME, organism-based, Canis lupus familiaris; details: in vivo; how it was run: as §1
Liver = experiment: Metabolic stability in dog liver microsomes; type: ADME, Canis lupus familiaris, Microsome
Cytochrome P450 2C19 = Cytochrome P450 2C19 (Homo sapiens, UniProt P33261); experiment: Inhibition of CYP2C19; type: ADME
Cytochrome P450 2C19, sequence (P33261 whole entry): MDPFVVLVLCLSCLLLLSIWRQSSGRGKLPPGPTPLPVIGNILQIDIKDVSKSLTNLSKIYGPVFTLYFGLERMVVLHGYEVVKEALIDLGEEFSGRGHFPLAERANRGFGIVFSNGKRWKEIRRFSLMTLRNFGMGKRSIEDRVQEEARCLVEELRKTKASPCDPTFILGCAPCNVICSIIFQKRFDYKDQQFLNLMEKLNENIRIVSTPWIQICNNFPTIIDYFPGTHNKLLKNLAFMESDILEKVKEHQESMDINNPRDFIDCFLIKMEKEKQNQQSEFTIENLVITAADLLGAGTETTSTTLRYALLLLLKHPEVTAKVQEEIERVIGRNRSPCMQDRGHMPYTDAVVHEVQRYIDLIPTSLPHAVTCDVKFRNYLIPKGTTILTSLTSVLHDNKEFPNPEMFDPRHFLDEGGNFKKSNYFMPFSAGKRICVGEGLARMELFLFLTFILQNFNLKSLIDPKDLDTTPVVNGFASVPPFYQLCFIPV

[15] = Volume of distribution at steady state in Beagle dog at 3 mg/kg, po and 1 mg/kg, iv; type: ADME, organism-based, Canis lupus familiaris; details: in vivo, read-out: Vdss; how it was run: as §1
Histamine H4 receptor = Histamine H4 receptor (Homo sapiens, UniProt Q9H3N8); experiment: Binding affinity to human histamine H4 receptor
Cytochrome P450 2C9 = Cytochrome P450 2C9 (Homo sapiens, UniProt P11712); experiment: Inhibition of CYP2C9; type: ADME
Cytochrome P450 2C9, sequence (P11712 whole entry): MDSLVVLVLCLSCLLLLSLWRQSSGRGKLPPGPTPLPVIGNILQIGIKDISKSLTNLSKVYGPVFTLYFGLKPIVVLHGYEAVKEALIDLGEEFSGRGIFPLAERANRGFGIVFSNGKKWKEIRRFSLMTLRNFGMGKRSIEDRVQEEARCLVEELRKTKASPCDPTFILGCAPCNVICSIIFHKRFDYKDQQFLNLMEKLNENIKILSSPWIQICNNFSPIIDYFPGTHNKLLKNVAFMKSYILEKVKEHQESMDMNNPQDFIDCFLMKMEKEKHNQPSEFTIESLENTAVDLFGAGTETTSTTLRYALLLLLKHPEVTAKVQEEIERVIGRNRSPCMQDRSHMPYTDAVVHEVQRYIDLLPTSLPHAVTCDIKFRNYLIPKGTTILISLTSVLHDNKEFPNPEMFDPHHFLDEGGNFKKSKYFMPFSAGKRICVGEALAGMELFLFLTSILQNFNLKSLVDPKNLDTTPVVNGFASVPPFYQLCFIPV

Heart = experiment: Cardiotoxicity in rabbit heart assessed as induction of QT interval prolongation; type: toxicity, tissue-based, Oryctolagus cuniculus
[16] = Half life in CD rat at 3 mg/kg, po and 1 mg/kg, iv; type: ADME, organism-based; details: in vivo; how it was run: as §2
[17] = Clearance in CD rat at 3 mg/kg, po and 1 mg/kg, iv; type: ADME, organism-based; details: in vivo; how it was run: as §2
[18] = target: T1, Voltage-gated inwardly rectifying potassium channel KCNH2; experiment: Displacement of labeled dofetilide human ERG
Cavia porcellus [19] = experiment: Antiallergic rhinitis activity in conscious guinea pig assessed as duration of inhibition of histamine-induced nasal congestion at 0.1 to 1 mg/ml administered intranasally; type: functional
Canis familiaris = experiment: Liver blood flow in Beagle dog at 3 mg/kg, po and 1 mg/kg, iv; type: ADME, organism-based, Canis lupus familiaris; details: in vivo; how it was run: as §1
[20] = Bioavailability in intranasally dosed human; type: ADME, organism-based; details: in vivo, inhaled or intranasal
[21] = Clearance in Beagle dog at 2 mg/kg, po and 1 mg/kg, iv; type: ADME, organism-based, Canis lupus familiaris; details: in vivo
Histamine H3 receptor = Histamine H3 receptor (Homo sapiens, UniProt Q9Y5N1); experiment: Antagonist activity at human recombinant histamine H3 receptor expressed in CHO cells assessed as inhibition of histamine-induced GTP-gammaS binding; type: functional, cell-based
Histamine H3 receptor, sequence (Q9Y5N1 whole entry): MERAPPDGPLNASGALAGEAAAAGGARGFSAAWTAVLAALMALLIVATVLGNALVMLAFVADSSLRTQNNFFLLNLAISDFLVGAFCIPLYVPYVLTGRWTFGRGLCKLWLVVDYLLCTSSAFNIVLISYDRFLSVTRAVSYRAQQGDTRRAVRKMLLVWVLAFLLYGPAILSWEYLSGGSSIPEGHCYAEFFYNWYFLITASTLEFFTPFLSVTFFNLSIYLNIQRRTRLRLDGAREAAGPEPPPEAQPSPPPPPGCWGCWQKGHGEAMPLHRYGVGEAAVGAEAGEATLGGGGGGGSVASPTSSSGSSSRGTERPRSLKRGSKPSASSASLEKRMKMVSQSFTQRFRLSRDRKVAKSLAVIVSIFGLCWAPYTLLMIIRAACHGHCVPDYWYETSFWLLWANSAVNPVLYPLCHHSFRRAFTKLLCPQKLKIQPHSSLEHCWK
How it was run: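 Membranes from CHO cells transfected with cloned human H3 receptor; reduction of histamine-stimulated GTPγS binding, detected by scintillation proximity.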

[22] = Oral bioavailability in Beagle dog at 2 mg/kg; type: ADME, organism-based, Canis lupus familiaris; details: in vivo
Cavia porcellus [23] = experiment: Antiallergic rhinitis activity in conscious guinea pig assessed as duration of inhibition of histamine-induced nasal congestion at 1 mg/ml administered intranasally; type: functional
[24] = Half life in Beagle dog at 2 mg/kg, po and 1 mg/kg, iv; type: ADME, organism-based, Canis lupus familiaris; details: in vivo
[25] = Volume of distribution at steady state in Beagle dog at 2 mg/kg, po and 1 mg/kg, iv; type: ADME, organism-based, Canis lupus familiaris; details: in vivo, read-out: Vdss
[26] = Solubility of the compound in phosphate buffered saline at pH 7.4; type: physicochemical
[27] = Lipophilicity, log D of the compound; type: physicochemical; details: octanol/water; read-out: logD

Cytochrome P450 3A4, sequence (P08684 whole entry): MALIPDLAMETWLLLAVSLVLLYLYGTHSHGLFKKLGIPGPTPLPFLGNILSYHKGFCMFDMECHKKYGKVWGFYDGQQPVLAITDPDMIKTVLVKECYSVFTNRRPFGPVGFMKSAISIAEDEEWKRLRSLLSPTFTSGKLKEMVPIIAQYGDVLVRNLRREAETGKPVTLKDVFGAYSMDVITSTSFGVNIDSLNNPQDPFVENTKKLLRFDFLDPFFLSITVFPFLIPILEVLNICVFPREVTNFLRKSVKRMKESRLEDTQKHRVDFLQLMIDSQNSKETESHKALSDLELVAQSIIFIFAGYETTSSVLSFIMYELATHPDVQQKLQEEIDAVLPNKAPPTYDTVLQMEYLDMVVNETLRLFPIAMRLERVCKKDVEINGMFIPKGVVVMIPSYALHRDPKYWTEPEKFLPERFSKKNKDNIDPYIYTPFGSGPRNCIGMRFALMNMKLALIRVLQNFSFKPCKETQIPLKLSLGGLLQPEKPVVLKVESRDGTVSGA

IC50 (Cytochrome P450 3A4): 300 nM
Stability (Hepatocyte): Unstable
half-life [2]: 9.4 h
Stability (Liver microsomes [3]): Stable
Ki [4]: 31.6 nM
IC50 (Cytochrome P450 2D6): 40 nM
Vd [5]: 3.9 L/kg
Ki (Histamine H1 receptor [6]): 10 nM
IC50 (Histamine H2 receptor): 10000 nM
bioavailability [7]: 4%
Kb (Histamine H1 receptor [8]): 0.794 nM
Ki [9]: 39.8 nM
IC50 (Cytochrome P450 1A2): > 3000 nM
LBF (Rattus norvegicus): 35%
clearance [10]: 27 mL/min/kg
Kp [11]: 0.6
Stability (Liver microsomes [12]): Stable
dose excreted at 24 h [13]: < 1%
bioavailability [14]: 19%
Stability (Liver): Stable
IC50 (Cytochrome P450 2C19): > 3000 nM
Vd [15]: 22 L/kg
IC50 (Histamine H4 receptor): 10000 nM
IC50 (Cytochrome P450 2C9): > 3000 nM
half-life [16]: 2.2 h
clearance [17]: 30 mL/min/kg
LBF (Canis familiaris): 87%
Compound: O=c1c2ccccc2c(Cc2ccc(Cl)cc2)nn1C[C@H]1CCCN1CCCCc1ccc(OCCCN2CCCCCC2)cc1 [GSK-1004723]
inhibition (INH) [1]: Active
Activity (Heart): Non-toxic
IC50 [18]: 50.1 nM
Time (Cavia porcellus [19]): 72 h

bioavailability [20]: 40%
clearance [21]: 22 mL/min/kg
Ki [4]: 50.1 nM
IC50 (Cytochrome P450 2D6): 1000 nM
Vd [5]: 1.8 L/kg
bioavailability [7]: 7%
Ki [9]: 50.1 nM
Ki (Histamine H3 receptor): 158 nM
LBF (Rattus norvegicus): 41%
bioavailability [22]: 46%
Kp [11]: 7.5
half-life [24]: 3.2 h
half-life [16]: 1 h
clearance [17]: 35 mL/min/kg
Vd [25]: 4.9 L/kg
Compound: CN1CCCC(n2nc(Cc3ccc(Cl)cc3)c3ccccc3c2=O)CC1 (racemic) [AZELASTINE]
Time (Cavia porcellus [23]): <24 h

solubility [26]: 144 µg/mL
logD [27]: 2.25
Compound: CN1CCCC(n2nc(Cc3ccc(Cl)cc3)c3ccccc3c2=O)CC1.Cl (racemic) [AZELASTINE HYDROCHLORIDE]
